# Assay results taken from ChEMBL document CHEMBL4390647, “Efficient click chemistry towards novel 1H-1,2,3-triazole-tethered 4H-chromene-d-glucose conjugates: Design, synthesis and evaluation of in vitro antibacterial, MRSA and antifungal activities” (Eur J Med Chem, 2019).
# Tests used:
# Bacillus subtilis = experiment: Antibacterial activity against Bacillus subtilis ATCC 11774 after 18 to 20 hrs by microbroth dilution method; type: functional
# Method in brief: (§1)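 Inoculum from a 4–6-h broth adjusted to 0.5 McFarland, final 5 × 10⁵ CFU/mL. Incubation at 35°C for 18–20 h. MIC taken as the lowest concentration giving complete inhibition of visible growth; three experiments.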
# Staphylococcus aureus [1] = experiment: Antibacterial activity against Staphylococcus aureus ATCC 11632 after 18 to 20 hrs by microbroth dilution method; type: functional; method in brief: as §1
# [2] = tested on: Staphylococcus epidermidis; experiment: Antibacterial activity against Staphylococcus epidermidis ATCC 12228 after 18 to 20 hrs by microbroth dilution method; type: functional; method in brief: as §1
# Escherichia coli = experiment: Antibacterial activity against Escherichia coli ATCC 25922 measured after 18 to 20 hrs by microbroth dilution method; type: functional; method in brief: as §1
# Klebsiella pneumoniae = experiment: Antibacterial activity against measured after Klebsiella pneumoniae ATCC 4352 measured after 18 to 20 hrs by microbroth dilution method; type: functional; method in brief: as §1
# Pseudomonas aeruginosa = experiment: Antibacterial activity against Pseudomonas aeruginosa […] measured after 18 to 20 hrs by microbroth dilution method; type: functional; method in brief: as §1
# Salmonella typhimurium = experiment: Antibacterial activity against Salmonella typhimurium ATCC 14028 measured after 18 to 20 hrs by microbroth dilution method; type: functional, Salmonella enterica subsp. enterica serovar Typhimurium; conditions: Salmonella enterica; method in brief: as §1
# Staphylococcus aureus [3] = experiment: Antibacterial activity against Staphylococcus aureus MRSA198 clinical isolate-1 measured after 18 to 20 hrs by microbroth dilution method; type: functional; conditions: MRSA198 isolate-1
# Staphylococcus aureus [4] = experiment: Antibacterial activity against Staphylococcus aureus MRSA198 clinical isolate-2 measured after 18 to 20 hrs by microbroth dilution method; type: functional; conditions: MRSA198 isolate-2
# Staphylococcus aureus [5] = experiment: Antibacterial activity against Staphylococcus aureus MRSA198 clinical isolate-3 measured after 18 to 20 hrs by microbroth dilution method; type: functional; conditions: MRSA198 isolate-3
# Aspergillus flavus = experiment: Antifungal activity against Aspergillus flavus ATCC 204304 measured after 72 hrs by agar dilution method; type: functional; conditions: ATCC 204304, 72 h
# Method in brief: (§2)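 Agar dilution on Sabouraud dextrose agar, with compounds at […] to 0.78 μM in twofold steps. Fungal suspensions at 10 CFU/mL as printed were applied to the compound-containing plates. Incubation at 35°C; MIC read after 72 h. Three experiments.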
# Candida albicans = experiment: Antifungal activity against Candida albicans ATCC 7754 after 72 hrs by agar dilution method; type: functional; conditions: ATCC 7754, 72 h; method in brief: as §2
# Saccharomyces cerevisiae = experiment: Antifungal activity against Saccharomyces cerevisiae SH 20 after 72 hrs by agar dilution method; type: functional; conditions: SH 20, 72 h; method in brief: as §2
# [6] = Cytotoxicity against mouse RAW264.7 cells assessed as growth inhibition at 50 ug/mL after 120 hrs by MTT assay relative to control; type: cell-based; conditions: read-out: GI
# Method in brief: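 RAW 264.7 mouse macrophages were seeded at 25,000 cells/well and left to attach overnight. Compound in DMSO was added from a 200× concentrate, in duplicate wells, to a 50 μg/mL test level; DMSO served as control. Exposure 120 h at 37°C in 5% CO₂. MTT (4 mg/mL in PBS) was added for 4 h, formazan dissolved in DMSO, and absorbance read at 560 nm. Viability expressed as % of untreated cells, mean ± SE of at least three independent experiments.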
# Aspergillus niger = experiment: Antifungal activity against Aspergillus niger ATCC 439 measured after 72 hrs by agar dilution method; type: functional; conditions: ATCC 439, 72 h; method in brief: as §2
structure (smiles),measurement,setting,value
CC(=O)OC[C@H]1O[C@@H](n2cc(COc3ccc4c(c3)OC(N)=C(C#N)C4c3ccc(Cl)cc3Cl)nn2)[C@H](OC(C)=O)[C@@H](OC(C)=O)[C@@H]1OC(C)=O (some centres not stated),MIC,Bacillus subtilis,3.12 µM
same,MIC,Staphylococcus aureus [1],12.5 µM
same,MIC,[2],12.5 µM
same,MIC,Escherichia coli,3.12 µM
same,MIC,Klebsiella pneumoniae,200 µM
same,MIC,Pseudomonas aeruginosa,50 µM
same,MIC,Salmonella typhimurium,3.12 µM
same,MIC,Staphylococcus aureus [3],6.25 µM
same,MIC,Staphylococcus aureus [4],1.56 µM
same,MIC,Staphylococcus aureus [5],3.12 µM
same,MIC,Aspergillus flavus,25 µM
same,MIC,Candida albicans,100 µM
same,MIC,Saccharomyces cerevisiae,400 µM
same,"inhibition at 120 h, 50 ug/mL",[6],18.1%
CC(=O)OC[C@H]1O[C@@H](n2cc(COc3ccc4c(c3)OC(N)=C(C#N)C4c3ccccc3Cl)nn2)[C@H](OC(C)=O)[C@@H](OC(C)=O)[C@@H]1OC(C)=O (some centres not stated),MIC,Bacillus subtilis,1.56 µM
same,MIC,Staphylococcus aureus [1],200 µM
same,MIC,[2],3.12 µM
same,MIC,Escherichia coli,1.56 µM
same,MIC,Klebsiella pneumoniae,400 µM
same,MIC,Pseudomonas aeruginosa,12.5 µM
same,MIC,Salmonella typhimurium,6.25 µM
same,MIC,Staphylococcus aureus [5],400 µM
same,MIC,Aspergillus niger,400 µM
same,MIC,Aspergillus flavus,6.25 µM
same,MIC,Candida albicans,25 µM
same,"inhibition at 120 h, 50 ug/mL",[6],21.1%
CC(=O)OC[C@H]1O[C@@H](n2cc(COc3ccc4c(c3)OC(N)=C(C#N)C4c3ccc(N(C)C)cc3)nn2)[C@H](OC(C)=O)[C@@H](OC(C)=O)[C@@H]1OC(C)=O (some centres not stated),MIC,Bacillus subtilis,100 µM
same,MIC,Staphylococcus aureus [1],100 µM
same,MIC,Escherichia coli,12.5 µM
same,MIC,Pseudomonas aeruginosa,1.56 µM
same,MIC,Salmonella typhimurium,50 µM
same,MIC,Staphylococcus aureus [3],400 µM
same,MIC,Staphylococcus aureus [4],400 µM
same,MIC,Staphylococcus aureus [5],200 µM
same,MIC,Aspergillus flavus,12.5 µM
same,MIC,Candida albicans,12.5 µM
same,MIC,Saccharomyces cerevisiae,100 µM
same,"inhibition at 120 h, 50 ug/mL",[6],19.6%
O=C(O)c1cn(C2CC2)c2cc(N3CCNCC3)c(F)cc2c1=O [CIPROFLOXACIN],MIC,Bacillus subtilis,3.12 µM
same,MIC,Staphylococcus aureus [1],3.12 µM
same,MIC,[2],3.12 µM
same,MIC,Escherichia coli,1.56 µM
same,MIC,Klebsiella pneumoniae,1.56 µM
same,MIC,Pseudomonas aeruginosa,1.56 µM
same,MIC,Salmonella typhimurium,1.56 µM
COc1cccc(OC)c1C(=O)N[C@@H]1C(=O)N2[C@@H]1SC(C)(C)[C@@H]2C(=O)O [METHICILLIN],MIC,Bacillus subtilis,400 µM
same,MIC,Staphylococcus aureus [1],400 µM
same,MIC,[2],400 µM
same,MIC,Escherichia coli,400 µM
same,MIC,Klebsiella pneumoniae,400 µM
same,MIC,Pseudomonas aeruginosa,400 µM
same,MIC,Salmonella typhimurium,400 µM
CN[C@H](CC(C)C)C(=O)N[C@H]1C(=O)N[C@@H](CC(N)=O)C(=O)N[C@H]2C(=O)N[C@H]3C(=O)N[C@H](C(=O)N[C@H](C(=O)O)c4cc(O)cc(O)c4-c4cc3ccc4O)[C@H](O)c3ccc(c(Cl)c3)Oc3cc2cc(c3O[C@@H]2O[C@H](CO)[C@@H](O)[C@H](O)[C@H]2O[C@H]2C[C@](C)(N)[C@H](O)[C@H](C)O2)Oc2ccc(cc2Cl)[C@H]1O [VANCOMYCIN],MIC,Bacillus subtilis,0.78 µM
same,MIC,Staphylococcus aureus [1],1.56 µM
same,MIC,[2],3.12 µM
same,MIC,Escherichia coli,3.12 µM
same,MIC,Klebsiella pneumoniae,3.12 µM
same,MIC,Pseudomonas aeruginosa,3.12 µM
same,MIC,Salmonella typhimurium,3.12 µM
same,MIC,Staphylococcus aureus [3],1.55 µM
same,MIC,Staphylococcus aureus [4],1.56 µM
same,MIC,Staphylococcus aureus [5],1.56 µM
CC(=O)OC[C@H]1O[C@@H](n2cc(COc3ccc4c(c3)OC(N)=C(C#N)C4c3ccc(C)cc3)nn2)[C@H](OC(C)=O)[C@@H](OC(C)=O)[C@@H]1OC(C)=O (some centres not stated),MIC,Bacillus subtilis,50 µM
same,MIC,Staphylococcus aureus [1],400 µM
same,MIC,[2],400 µM
same,MIC,Escherichia coli,12.5 µM
same,MIC,Klebsiella pneumoniae,400 µM
same,MIC,Pseudomonas aeruginosa,400 µM
same,MIC,Salmonella typhimurium,200 µM
same,MIC,Staphylococcus aureus [5],400 µM
same,MIC,Aspergillus niger,100 µM
same,MIC,Aspergillus flavus,3.12 µM
same,MIC,Candida albicans,400 µM
same,MIC,Saccharomyces cerevisiae,3.12 µM
same,"inhibition at 120 h, 50 ug/mL",[6],19.6%
CC(=O)OC[C@H]1O[C@@H](n2cc(COc3ccc4c(c3)OC(N)=C(C#N)C4c3cccc(Cl)c3Cl)nn2)[C@H](OC(C)=O)[C@@H](OC(C)=O)[C@@H]1OC(C)=O (some centres not stated),MIC,Bacillus subtilis,25 µM
same,MIC,Staphylococcus aureus [1],50 µM
same,MIC,[2],200 µM
same,MIC,Escherichia coli,200 µM
same,MIC,Pseudomonas aeruginosa,6.25 µM
same,MIC,Salmonella typhimurium,50 µM
same,MIC,Staphylococcus aureus [3],200 µM
same,MIC,Staphylococcus aureus [4],200 µM
same,MIC,Staphylococcus aureus [5],100 µM
same,MIC,Aspergillus niger,200 µM
same,MIC,Aspergillus flavus,200 µM
same,MIC,Candida albicans,25 µM
same,"inhibition at 120 h, 50 ug/mL",[6],23.8%
COc1cccc(C2C(C#N)=C(N)Oc3cc(OCc4cn([C@@H]5O[C@H](COC(C)=O)[C@@H](OC(C)=O)[C@H](OC(C)=O)[C@H]5OC(C)=O)nn4)ccc32)c1 (some centres not stated),MIC,Bacillus subtilis,200 µM
same,MIC,Staphylococcus aureus [1],400 µM
same,MIC,[2],100 µM
same,MIC,Escherichia coli,200 µM
same,MIC,Klebsiella pneumoniae,6.25 µM
same,MIC,Pseudomonas aeruginosa,400 µM
same,MIC,Salmonella typhimurium,100 µM
same,MIC,Staphylococcus aureus [5],400 µM
same,MIC,Aspergillus niger,400 µM
same,MIC,Aspergillus flavus,1.56 µM
same,MIC,Candida albicans,400 µM
same,MIC,Saccharomyces cerevisiae,25 µM
same,"inhibition at 120 h, 50 ug/mL",[6],25.1%
Clc1ccc(COC(Cn2ccnc2)c2ccc(Cl)cc2Cl)c(Cl)c1 (configuration not stated) [MICONAZOLE],MIC,Aspergillus niger,1.56 µM
same,MIC,Aspergillus flavus,1.56 µM
same,MIC,Candida albicans,3.12 µM
same,MIC,Saccharomyces cerevisiae,3.12 µM
CC(=O)OC[C@H]1O[C@@H](n2cc(COc3ccc4c(c3)OC(N)=C(C#N)C4c3ccc([N+](=O)[O-])cc3)nn2)[C@H](OC(C)=O)[C@@H](OC(C)=O)[C@@H]1OC(C)=O (some centres not stated),MIC,Bacillus subtilis,50 µM
same,MIC,Staphylococcus aureus [1],400 µM
same,MIC,[2],50 µM
same,MIC,Escherichia coli,400 µM
same,MIC,Klebsiella pneumoniae,12.5 µM
same,MIC,Pseudomonas aeruginosa,50 µM
same,MIC,Staphylococcus aureus [3],400 µM
same,MIC,Staphylococcus aureus [4],400 µM
same,MIC,Staphylococcus aureus [5],200 µM
same,MIC,Aspergillus flavus,1.56 µM
same,MIC,Candida albicans,25 µM
same,MIC,Saccharomyces cerevisiae,3.12 µM
same,"inhibition at 120 h, 50 ug/mL",[6],27.6%
CC(=O)OC[C@H]1O[C@@H](n2cc(COc3ccc4c(c3)OC(N)=C(C#N)C4c3ccc(C(C)C)cc3)nn2)[C@H](OC(C)=O)[C@@H](OC(C)=O)[C@@H]1OC(C)=O (some centres not stated),MIC,Bacillus subtilis,6.25 µM
same,MIC,Staphylococcus aureus [1],100 µM
same,MIC,[2],400 µM
same,MIC,Escherichia coli,200 µM
same,MIC,Klebsiella pneumoniae,1.56 µM
same,MIC,Pseudomonas aeruginosa,6.25 µM
same,MIC,Salmonella typhimurium,50 µM
same,MIC,Staphylococcus aureus [3],400 µM
same,MIC,Staphylococcus aureus [4],400 µM
same,MIC,Staphylococcus aureus [5],200 µM
same,MIC,Aspergillus flavus,50 µM
same,MIC,Candida albicans,3.12 µM
same,MIC,Saccharomyces cerevisiae,12.5 µM
same,"inhibition at 120 h, 50 ug/mL",[6],17.9%
